Screening results (PubChem)
The list is not random: actives were taken first. Their share in the collection is about 3.9%.
CHOP UPR activ: activators of apoptotic arm of unfolded protein response (CHOP); CHO-CHOP luciferase reporter, UPR activation, luminescence; percent of tunicamycin response over DMSO baseline; activation, % at 10 µM; 330,000 compounds, 0.34% hits; AID 449763;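 active = at 10 µM dose, activation of 40% or more, normalized to positive control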;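 also: 100% = tunicamycin at 10 µg/mL and 0% = DMSO alone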
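Material: CHO-CHOP cells, stable luciferase reporter of PERK-eIF2a-CHOP signalling; quantity: 500 reporter cells seeded per well; buffer or medium: F12 medium containing 10% fetal bovine serum; compound: one dose, 10 µM in 0.5% DMSO; incubation: 6 h compound treatment, 37 °C; measured by: Steady-Glo luciferase luminescence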
UPR XBP1 act: adaptive UPR (XBP1) activation; CHO-XBP1 luciferase reporter, IRE1-XBP1 UPR activation, luminescence; percent of tunicamycin response, DMSO as zero; activation, % at 20 µM; 330,000 compounds, 0.33% hits;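 active = versus positive control, 20 µM dose yields 30% or more activation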;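 also: 100% = tunicamycin at 10 µg/mL and 0% = DMSO only wells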
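Material: CHO cell line with stable XBP1 luciferase reporter; buffer or medium: F12 medium containing 10% fetal bovine serum; compound: single point, 20 µM final compound, 1% DMSO; incubation: 6 h treatment, 37 °C; measured by: glow luminescence from Steady-Glo reagent; evaluation: activation, % of tunicamycin; control set: tunicamycin high, DMSO low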
tim23-1 inh: growth inhibitors of tim23-1 mutant yeast; S. cerevisiae tim23-1 growth, BacTiter-Glo luminescence, 24 h; inhibition, % at 20 µM; 330,000 compounds, 1.3% hits; AID 463212;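 active = growth inhibition of the mutant yeast at or above 50%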;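 also: temperature-sensitive mutant grown at 25 °C; plate controls were DMSO-treated mutant yeast for no effect and medium wells lacking yeast for full effect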
tim10-1 inh: inhibits growth of tim10-1 mutant yeast; AID 463190; 330,000 compounds, 2.2% hits; inhibition, % at 20 µM; S. cerevisiae tim10-1 ts strain growth, BacTiter-Glo, 24 h;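 active = inhibition of at least 40%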;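 also: mutant grown at 25 °C; 0% = DMSO wells with yeast and 100% = wells holding no yeast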
TIM10 inh: inhibits growth of TIM10 yeast strain; S. cerevisiae TIM10 strain growth, BacTiter-Glo luminescence, 24 h; inhibition, % at 10 µM; 330,000 compounds, 1.4% hits;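 active = inhibition of 40% or more at the single tested concentration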;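 also: wild-type TIM10 isogenic control strain grown at permissive 25 °C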
tim10-1 confirm: confirmation of tim10-1 mutant yeast growth inhibitors; 7,400 compounds, 56% hits; inhibition, % at 20 µM; AID 463213; S. cerevisiae tim10-1 ts strain growth, BacTiter-Glo, 24 h; shares compounds with tim10-1 inh;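 active = inhibition of yeast growth at or above a set limit in either of two repeat tests at 20 µM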;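 also: tim10-1 mutant grown at permissive 25 °C to find synthetic lethal compounds; 0% = DMSO yeast wells and 100% = medium wells without yeast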
Starred values were filed as active, the others as inactive; . = no result shown.

SMILES	CHOP UPR activ	UPR XBP1 act	tim23-1 inh	tim10-1 inh	TIM10 inh	tim10-1 confirm
COc1ccc(CC(=O)OCC(=O)N2CCc3ccccc32)cc1OC	0	1	12	-3	-4	.
C/C(=N\NC(=O)c1nnn(-c2nonc2N)c1CN(C)c1ccccc1)c1ccccc1O	-1	-4	26	62*	25	3
CSc1ccc(S(=O)(=O)N2CCC(C(=O)N3CCc4ccccc4C3)CC2)cc1	0	1	30	43*	10	28
CCn1c(=O)c([N+](=O)[O-])c(NCCN(C)C)c2ccccc21	2	-2	2	3	2	.
O=C1c2ccccc2OCOc2ccccc21	-1	1	-1	-14	-20	.
CCC(=O)c1cn(CC(=O)Nc2ccc(OC)cc2)c2ccccc12	1	-8	-2	-9	8	.
Cc1ccc(-c2nc3cccnc3s2)cc1NS(C)(=O)=O	5	3	13	44*	2	-7
CCc1ccccc1NC(=O)CNC(=O)c1cc(C2CC2)nc2c1cnn2C(C)C	1	-2	30	3	-8	.
Cc1ccc2nc(SCC(=O)Nc3cc(C(C)(C)C)nn3-c3ccccc3)[nH]c2c1	0	-1	21	44*	24	25
N#Cc1c(Nc2ccccc2)sc(C(=O)c2ccccc2)c1N	-4	6	18	11	26	.
CCS(=O)(=O)c1ccc(OC)c(N=Nc2ccc(O)c3ncccc23)c1	-1	0	20	41*	13	38*
CCOc1ccc(/C=N/NC(=O)NC23CC4CC(CC(C4)C2)C3)cc1O	2	7	44	38	14	.
O=C(Oc1ccc(Br)cc1C(=S)N1CCCCC1)c1cc([N+](=O)[O-])cc([N+](=O)[O-])c1	-2	-3	46	51*	36	31
COCCOc1cc(Nc2nnc(C(F)(F)F)s2)c(Cl)cc1Cl	2	0	29	46*	23	27
CCOC(=O)C1CCCN(C2CC(=O)N(c3ccc(C(C)C)cc3)C2=O)C1 (stereo not drawn)	-1	-1	25	42*	23	30*
Clc1ccc(C2=CC(c3ccco3)n3ncnc3N2)cc1 (stereo not drawn)	0	1	24	43*	29	33*
C=CCN1C(=O)/C(=C2\SC(N3CCOCC3)=NC2=O)c2cc(Br)ccc21	4	24	41	51*	29	8
Cc1cc(C(=O)N2CCCC(C(=O)c3ccc4ccccc4c3)C2)nn1C (stereo not drawn)	0	2	2	8	6	.
CCOC(=O)c1c(NC(=O)CC2Nc3ccccc3NC2=O)sc(C)c1C (stereo not drawn)	1	-1	1	4	1	.
CCOC(=O)c1cc(C)n(CCc2ccccc2)c1C	4	2	15	13	6	.
Cc1cnccc1CN(C)Cc1cn(C)nc1-c1ccc(Oc2ccccc2)cc1	0	-4	36	40*	28	14
Cc1ccc(C)c(OC(=O)c2cccc(S(=O)(=O)N3CCN(C)CC3)c2)c1	1	-1	34	42*	25	18
Cc1c(C(=O)C(=O)N2CCCc3ccccc32)c2ccccc2n1C	-1	0	29	43*	16	24
CSCCC(=O)N1CCCC(CNC(=O)c2ccc(-c3ccccc3)cc2)C1 (stereo not drawn)	0	-2	33	40*	23	28
COc1ccc(Cn2nnnc2CN2CCC(c3nc4ccccc4s3)CC2)cc1	-2	0	10	41*	30	18
SMILES	CHOP UPR activ	UPR XBP1 act	tim23-1 inh	tim10-1 inh	TIM10 inh	tim10-1 confirm
Cc1ccc(S(C)(=O)=O)cc1C(=O)OCC(=O)N1CCCC1=O	4	0	1	-7	2	.
COc1ccc(-n2c(CNc3ccc(C)cc3)nnc2SCc2ccccc2)cc1	4	-1	48	43*	26	34*
Cc1ccccc1C(=O)Oc1ccc(-c2csnn2)cc1	3	6	14	12	2	.
CC(NC(=O)COc1ccc(S(=O)(=O)N2CCOCC2)cc1)c1ccccc1 (stereo not drawn)	0	0	-2	0	1	.
Nc1ccccc1Nc1cc(-c2ccccc2)nn1-c1cccc(Cl)c1	2	-1	48	44*	20	16
COc1ccc(/C=C/C(=O)N2CCCc3ccccc32)cc1	2	3	37	47*	23	22
CCOC(=O)N1CCN(S(=O)(=O)c2ccc(C(=O)NNc3nc4cc(C)cc(C)c4s3)cc2)CC1	0	4	11	42*	-14	8
COC(=O)C1=C(C(=O)OC)[C@@H]2N(C)c3ccccc3[C@@]23C[C@@H](C(=O)OC)N(C(=O)c2cccs2)C3=N1	1	0	20	17	27	.
CCN1C(=O)[C@@H]2[C@@H](c3ccc(SC4CCCCC4)c(OC)c3)N3CCC[C@@]3(C(=O)OC)[C@@H]2C1=O	-2	-4	23	7	19	.
Cc1nn(Cc2ccc(Cl)cc2Cl)c(C)c1NC(=O)c1nn(C)cc1Cl	-1	-3	37	44*	23	38*
CCC(C)c1ccc(NC(=O)C2CCCN(c3ncccn3)C2)cc1 (stereo not drawn)	4	2	43	42*	37	41*
CC(C)=CCC/C(C)=C/CNC(=O)C[C@H]1C[C@H](C(=O)N2CCCCC2)[C@@]2(CCc3ccccc3)c3[nH]c4cc(CCC(=O)N(C)C)ccc4c3CCN2C1=O	24	23	27	11	-9	.
CCc1nc2cc(Cl)c(Cl)cc2nc1CC	-1	1	14	0	5	.
Cc1cccc(-c2nc(C#N)c(N3CCC(C)CC3)o2)c1	0	0	3	-4	-12	.
O=C(Nc1cccc2ccccc12)N1N=CCC1c1ccccc1 (stereo not drawn)	7	2	42	44*	23	29
COc1ccccc1CC(=O)O/N=C(\N)c1ccccn1	4	-3	-2	-5	2	.
O=C(N/C(=C/C=C\c1ccccc1)C(=O)N1CCOCC1)c1ccc(Br)cc1	0	0	26	35	-22	.
O=C(Cc1ccc(Cl)cc1)Nc1cccc(S(=O)(=O)N2CCCCC2)c1	0	-2	11	7	-4	.
Clc1cccc(/C=N/N2CCN(Cc3ccccc3)CC2)c1	3	-5	27	19	23	.
CCn1c(=O)c(C(=O)NCc2ccccc2)c(O)c2ccccc21	2	4	36	-43	-14	.
